Experimental data taken from ChEMBL document CHEMBL4038268, “Methylpyrrole inhibitors of BET bromodomains” (Bioorg Med Chem Lett, 2017).
Calls of active or inactive are those of the source. The rule behind the calls is not given here.

Assays:
[1] = molecular target: T1, Bromodomain-containing protein 4 (Homo sapiens, UniProt O60885); test: Binding affinity to His-tagged BRD4 BD1-BD2 (K57 to K550 residues) (unknown origin) after 1 hr by Alexa-647-conjugated probe based TR-FRET assay
[2] = molecular target: T1, Bromodomain-containing protein 4; test: Inhibition of BRD4 (unknown origin) expressed in human H1299 cells co-expressing HPV16-LCR/E2 after 24 hrs by Bright Glo-luciferase reporter gene assay; format: cell-based
Method in brief: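 Target-engagement reporter in an H1299-derived line carrying a stably integrated E2 expression cassette and an HPV-LCR-driven luciferase reporter. The read-out is BRD4-dependent E2-mediated transcriptional repression. EC50 is the mean of two measurements.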

[3] = test system: Liver; test: Unbound intrinsic clearance in mouse liver microsomes; format: ADME, microsome
[4] = Permeability of the compound; format: physicochemical; settings: not told; read-out: permeability
[5] = test system: MX1; test: Antiproliferative activity against human MX1 cells incubated over 72 hrs by Cell Titre Glo luminescence assay; format: functional, cell-based; settings: MX1, 72 h
Method in brief: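 Triple-negative breast cancer line MX-1 grown 3 days with compound. Proliferation read with the CellTiter-Glo kit. EC50 is the mean of two measurements.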

[6] = molecular target: T1, Bromodomain-containing protein 4; test: Binding affinity to Ile,Leu,Val,Met-[13C-methyl]-labelled BRD4 BD2 (352 to 457 residues) (unknown origin) expressed in Escherichia coli BL21 (DE3) by NMR method
[7] = test system: Mus musculus; test: Unbound AUC in mouse at 10 mg/kg, po; format: ADME, organism-based; settings: in vivo
[8] = Oral bioavailability in mouse at 10 mg/kg; format: ADME, organism-based; settings: in vivo
[9] = Half life in mouse at 3 mg/kg, iv; format: ADME, organism-based; settings: in vivo

Structure (SMILES) | Ki [1] [nM] | EC50 [2] [nM] | also measured
Cc1[nH]c(-c2cc(NS(C)(=O)=O)ccc2Oc2ccc(F)cc2F)c2c1C(=O)CCC2 | 97 | 75 | –
Cc1[nH]c(-c2cc(NS(C)(=O)=O)ccc2Oc2ccc(F)cc2F)c2c1C(=O)NCC2 | 84 | 420 | –
Cc1[nH]c(-c2ccccc2Oc2ccc(Cl)cc2)cc1C(N)=O | 410 | 280 | –
Cc1[nH]c(-c2cc(NS(C)(=O)=O)ccc2Oc2ccccc2)c2c1C(=O)NCC2 | 41 | 120 | –
Cc1[nH]c(-c2ccccc2Oc2ccccc2)cc1C(N)=O | 270 | 450 | –
Cc1[nH]c(-c2cc(NS(C)(=O)=O)ccc2Oc2ccccc2)c2cn[nH]c(=O)c12 | 30 | 180 | –
Cc1[nH]c(-c2ccccc2Oc2ccccc2)c2cc[nH]c(=O)c12 | 450 | 700 | –
Cc1[nH]c(-c2cc(NS(C)(=O)=O)ccc2Oc2ccc(F)cc2F)cc1C(N)=O | 370 | 2300 | –
CCS(=O)(=O)Nc1ccc(Oc2ccccc2)c(-c2[nH]c(C)c3c(=O)[nH]ncc23)c1 | 10 | 75 | CL free [3]: 800 mL/min/kg; Papp [4]: 9.5 ×10⁻⁶ cm/s; EC50 [5]: 52 nM
Cn1cc(-c2ccccc2Oc2ccccc2)c2cc[nH]c(=O)c21 | 120 | 1100 | CL free [3]: 106700 mL/min/kg; Papp [4]: 13 ×10⁻⁶ cm/s; EC50 [5]: 580 nM
Cn1cc(-c2cc(CS(C)(=O)=O)ccc2Oc2ccc(F)cc2F)c2cc[nH]c(=O)c21 | 11 | 40 | CL free [3]: 400 mL/min/kg; Papp [4]: 40 ×10⁻⁶ cm/s
Cc1[nH]c(-c2cc(NS(C)(=O)=O)ccc2Oc2ccc(F)cc2F)c2cn[nH]c(=O)c12 | 16 | 280 | CL free [3]: > 250 mL/min/kg; Papp [4]: 6.1 ×10⁻⁶ cm/s; EC50 [5]: 92 nM
COC(=O)c1ccc(Oc2ccccc2)c(-c2[nH]c(C)c3c2CCCC3=O)c1 | 91 | 2000 | –
Cc1[nH]c(-c2ccccc2Oc2ccccc2)c2nc[nH]c(=O)c12 | 1100 | 1600 | CL free [3]: > 6170 mL/min/kg; Papp [4]: 100 ×10⁻⁶ cm/s; EC50 [5]: 1200 nM
Cc1[nH]c(-c2cc(S(C)(=O)=O)ccc2Oc2ccc(F)cc2F)c2c1C(=O)CCC2 | 460 | 1400 | CL free [3]: 1400 mL/min/kg; EC50 [5]: 570 nM
Cn1cc(-c2cc(NS(C)(=O)=O)ccc2Oc2ccc(F)cc2F)c2cc[nH]c(=O)c21 | 17 | 46 | –
Cc1[nH]c(-c2ccccc2Oc2ccccc2)c2c1C(=O)CCC2 | 440 | 280 | –
Cc1[nH]c(-c2ccccc2N)cc1C(N)=O | 22000 | > 10000 | EC50 [5]: > 10000 nM
CCS(=O)(=O)Nc1ccc(Oc2ccc(F)cc2F)c(-c2cn(C)c3c(=O)[nH]ccc23)c1 | 11 | – | –

Structure (SMILES) | Ki [1] [nM] | EC50 [2] [nM] | also measured
Cc1[nH]c(-c2ccccc2Oc2ccccc2)c2cn[nH]c(=O)c12 | 37 | 220 | –
Cc1[nH]c(-c2cc(NS(C)(=O)=O)ccc2Oc2ccccc2)cc1C(N)=O | 280 | 1400 | –
Cc1[nH]c(-c2cc(S(C)(=O)=O)ccc2Oc2ccc(F)cc2F)c2cn[nH]c(=O)c12 | 77 | 750 | CL free [3]: 617 mL/min/kg; Papp [4]: 12 ×10⁻⁶ cm/s; EC50 [5]: 390 nM
Cc1[nH]c(-c2cc(N)ccc2Oc2ccccc2)cc1C(N)=O | 420 | 880 | –
Cc1[nH]c(-c2ccccc2)cc1C(N)=O | 12000 | – | –
Cc1[nH]c(-c2cc(S(C)(=O)=O)ccc2Oc2ccc(F)cc2F)cc1C(N)=O | 2200 | 4500 | CL free [3]: 100 mL/min/kg; EC50 [5]: 3200 nM
Cc1[nH]c(-c2ccccc2Oc2ccccc2)c2c1C(=O)NCC2 | 340 | 280 | –
Cc1[nH]c(-c2ccccc2Nc2ccccc2)cc1C(N)=O | 450 | 2800 | –
CCNC(=O)c1ccc(Oc2ccccc2)c(-c2[nH]c(C)c3c2CCCC3=O)c1 | 250 | 1400 | EC50 [5]: 1400 nM
Cc1[nH]c(-c2cc(N)ccc2Oc2ccccc2)c2c1C(=O)CCC2 | 210 | 300 | EC50 [5]: 230 nM
CC(=O)c1cc(-c2ccccc2N)[nH]c1C | 21000 | – | Activity [6]: Active
Cc1[nH]c(-c2ccccc2N)c2c1C(=O)CCC2 | 9500 | 7100 | –
Cc1[nH]c(-c2c(N)cccc2Oc2ccccc2)cc1C(N)=O | 1600 | 2100 | –
CCOC(=O)c1[nH]c(C)c2c1CCCC2=O | 25000 | – | Activity [6]: Active
Cn1cc(-c2cc(S(C)(=O)=O)ccc2Oc2ccccc2)c2cc[nH]c(=O)c21 | 17 | 91 | –
CCS(=O)(=O)Nc1ccc(Oc2ccc(F)cc2)c(-c2cn(C)c3c(=O)[nH]ccc23)c1 | 5.5 | 47 | fAUC [7]: 0.06 µM·h; bioavailability [8]: 33%; half-life [9]: 5.6 h
Cc1[nH]c(-c2cc(NS(C)(=O)=O)ccc2Oc2ccccc2)c2nc[nH]c(=O)c12 | 150 | 410 | –
COC(=O)C[C@@H]1N=C(c2ccc(Cl)cc2)c2c(sc(C)c2C)-n2c(C)nnc21 | 17 | – | –
